Results reported in ChEMBL document CHEMBL4011632, “Design, Synthesis, and Evaluation of Thiazolidine-2,4-dione Derivatives as a Novel Class of Glutaminase Inhibitors” (J Med Chem, 2017).
The source made the active and inactive calls. No cut-off for these calls is given here.

Tests used:
[1] = AUC (0 to infinity) in Sprague-Dawley rat at 10 mg/kg, po by HPLC-MS analysis; type: ADME, organism-based; design: dose 10 mg/kg, time infinity, route oral; conditions: in vivo
Outline: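 Male rats (330−380 g, 9−10 weeks old), jugular-vein cannulated 1 day before dosing, n = 3. Oral dose given in 1% CMC/0.5% Tween-80. Blood (100 μL) taken via cannula at 0, 15 and 30 min and 1, 2, 4, 6, 8 and 24 h, kept on ice. Plasma analysed by HPLC−tandem MS. Parameters from noncompartmental analysis.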

MDA-MB-231 = assay: Growth inhibition of human MDA-MB-231 cells after 72 hrs by MTS assay; type: functional, cell-based; conditions: MDA-MB-231, 72 h
Outline: (§1)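 Growth inhibition by MTS viability read-out. Cells seeded in 96-well plates at 4000/well (AsPC-1) or 8500/well (MDA-MB-231). Mean ± SD from at least three independent experiments, each in duplicate.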

[2] = Inhibition of recombinant human His-tagged KGA S384A mutant expressed in Escherichia coli BL21(DE3)pLysS using glutamine substrate preincubated for 10 mins followed by substrate addition measured after 60 mins
[3] = Oral bioavailability in Sprague-Dawley rat at 10 mg/kg by HPLC-MS analysis; type: ADME, organism-based; conditions: in vivo
Outline: (§2)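 Male rats (330−380 g, 9−10 weeks old), jugular-vein cannulated 1 day before dosing, n = 3. Dosed iv in DMA/PEG400 (20%/80%, v/v) or po in 1% CMC/0.5% Tween-80. Blood (100 μL) drawn at 0, 2 min, 5 min (iv only), 15 and 30 min, and 1, 2, 4, 6, 8 and 24 h. Plasma measured by LC-MS/MS; parameters from noncompartmental analysis.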

[4] = Cmax in Sprague-Dawley rat at 10 mg/kg, po by HPLC-MS analysis; type: ADME, organism-based; design: dose 10 mg/kg, route oral; conditions: in vivo; outline: as §2
ASPC1 [5] = assay: Anticlonogenic activity against human Aspc-1 cells at 10 uM after 21 days by crystal violet staining based assay relative to control; type: functional; conditions: ASPC1, 504 h
Outline: (§3)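 Anchorage-dependent colony formation: AsPC-1 cells seeded at 1000 cells/well in six-well plates and treated with compound. Colony formation is expressed as percent of vehicle treatment. Mean ± SD from at least three independent experiments, each in duplicate.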

[6] = Inhibition of recombinant human His-tagged KGA R387L mutant expressed in Escherichia coli BL21(DE3)pLysS using glutamine substrate preincubated for 10 mins followed by substrate addition measured after 60 mins
[7] = Terminal half life in Sprague-Dawley rat at 2 mg/kg, iv by HPLC-MS analysis; type: ADME, organism-based; conditions: in vivo, read-out: beta t1/2 (converted); outline: as §2
[8] = Volume of distribution at steady state in Sprague-Dawley rat at 2 mg/kg, iv by HPLC-MS analysis; type: ADME, organism-based; conditions: in vivo, read-out: Vdss
Outline: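 Male rats (330−380 g, 9−10 weeks old), quarantined 1 week, jugular-vein cannula implanted 1 day before dosing; n = 3. Single iv dose in DMA/PEG400 (20%/80%, v/v). Blood (100 μL) was drawn via cannula at 0, 2, 5, 15, 30 min and 1, 2, 4, 6, 8, 24 h and kept on ice. Plasma was analysed by HPLC−MS/MS. Vss came from noncompartmental analysis.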

[9] = Inhibition of recombinant human His-tagged KGA R387A mutant expressed in Escherichia coli BL21(DE3)pLysS using glutamine substrate preincubated for 10 mins followed by substrate addition measured after 60 mins
[10] = target: T1, Glutaminase liver isoform, mitochondrial (Homo sapiens) (UniProt Q9UI32); assay: Inhibition of human GLS2 in GLS1 deficient human Aspc-1 cells assessed as decrease in cellular glutamate production at 3.13 to 100 uM after 4 hrs by amplex red glutamic acid assay
T1 sequence (whole entry): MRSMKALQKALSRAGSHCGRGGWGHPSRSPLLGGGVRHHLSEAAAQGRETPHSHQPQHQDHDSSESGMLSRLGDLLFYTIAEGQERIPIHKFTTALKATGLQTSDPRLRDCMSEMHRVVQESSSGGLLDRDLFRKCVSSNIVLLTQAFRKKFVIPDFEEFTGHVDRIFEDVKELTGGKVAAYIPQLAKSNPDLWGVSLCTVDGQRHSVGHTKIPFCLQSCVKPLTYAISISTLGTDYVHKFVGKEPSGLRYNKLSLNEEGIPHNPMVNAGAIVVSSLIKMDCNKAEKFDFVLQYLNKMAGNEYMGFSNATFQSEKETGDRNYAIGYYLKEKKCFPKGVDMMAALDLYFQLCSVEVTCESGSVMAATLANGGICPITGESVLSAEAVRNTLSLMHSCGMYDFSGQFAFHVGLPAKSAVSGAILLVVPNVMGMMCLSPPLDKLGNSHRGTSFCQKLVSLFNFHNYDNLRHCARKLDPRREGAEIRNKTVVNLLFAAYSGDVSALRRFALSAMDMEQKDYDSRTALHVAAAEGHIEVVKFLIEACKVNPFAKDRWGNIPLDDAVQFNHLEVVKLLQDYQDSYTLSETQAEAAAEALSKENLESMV
Outline: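 GLS-knockout AsPC-1 cells made with GLS-KO ZFN mRNA, single-cell cloned, and grown in glutamine-free RPMI 1640 with 10% FBS. Cells seeded at 30 000/well and grown 24 h at 37 °C. Treated 4 h with 1% DMSO vehicle or 3.13−100 μM inhibitor, washed with PBS, and lysed in NP-40 buffer (4 °C, 20 min). Lysate glutamate measured by Amplex Red. Three independent experiments in duplicate.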

[11] = Terminal half life in Sprague-Dawley rat at 10 mg/kg, po by HPLC-MS analysis; type: ADME, organism-based; conditions: in vivo, read-out: beta t1/2 (converted); outline: as §2
[12] = Inhibition of recombinant human His-tagged KGA K507A mutant expressed in Escherichia coli BL21(DE3)pLysS using glutamine substrate preincubated for 10 mins followed by substrate addition measured after 60 mins
ASPC1 [13] = assay: Synergistic cytotoxicity against human Aspc-1 cells assessed as reduction in cell viability at ED50 in presence of doxorubicin by MTS assay; type: functional
Outline: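 AsPC-1 cells treated with compound combinations and viability read by MTS. Combination index at ED50, ED75 and ED90 calculated by the Chou−Talalay method. CI = 1 additive, <1 synergism, >1 antagonism. Representative of three independent experiments.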

ASPC1 [14] = assay: Growth inhibition of human Aspc-1 cells after 72 hrs by MTS assay; type: functional, cell-based; conditions: ASPC1, 72 h; outline: as §1
[15] = AUC (0 to infinity) in Sprague-Dawley rat at 2 mg/kg, iv by HPLC-MS analysis; type: ADME, organism-based; design: dose 2 mg/kg, route intravenous, time infinity; conditions: in vivo; outline: as §2
ASPC1 [16] = assay: Anticlonogenic activity against human Aspc-1 cells at 2 uM after 21 days by crystal violet staining based assay relative to control; type: functional; conditions: ASPC1, 504 h; outline: as §3
[17] = Tmax in Sprague-Dawley rat at 10 mg/kg, po by HPLC-MS analysis; type: ADME, organism-based; conditions: in vivo; outline: as §2
ASPC1 [18] = assay: Antitumor activity against human Aspc-1 cells xenografted in Balb/cAnN.Cg-Foxn1nu/CrlNarl mouse assessed as tumor growth inhibition at 25 mg/kg, ip once daily administered for 5 days followed by 2 days without dosing for 43 days relative to control; type: functional; conditions: read-out: TGI
Outline: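 Male nude mice (7−8 weeks, 18−22 g) received 4.5 × 10^6 AsPC-1 cells sc in the right flank, in HBSS mixed 1:1 with Matrigel. Mice were randomized once mean tumor reached ~100 mm3 (day 1). Dosing was ip once daily, 5 days on/2 days off, with 2% DMSO/PBS as vehicle. Tumors were measured twice weekly, V = ab²/2. %TGI = [1 − ((Tt − T0)/(Ct − C0))] × 100 from median volumes; Student's t test.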

## O=C(Cc1ccccc1)Nc1nnc(CCSCCc2nnc(NC(=O)Cc3ccccc3)s2)s1
[1]
  AUC(0-inf): 73 ng·h/mL
MDA-MB-231
  IC50: 6800 nM
[2]
  IC50: 65 nM
[3]
  bioavailability: 2%
[4]
  Cmax: 40 ng/mL
ASPC1 [5]
  inhibition at 10 µM: 98%
[6]
  IC50: 345 nM
[7]
  half-life: 5.3 h
[8]
  Vd: 8.8 L/kg
[9]
  IC50: 63 nM
[10]
  inhibition: inactive
[11]
  half-life: 2 h
[12]
  IC50: 66 nM
ASPC1 [13]
  CI: 0.45 - 0.68
ASPC1 [14]
  IC50: 10200 nM
[15]
  AUC(0-inf): 636 ng·h/mL
ASPC1 [16]
  inhibition at 2 µM: 41%
[17]
  Tmax: 0.7 h
ASPC1 [18]
  inhibition in vivo at 25 mg/kg: 55%
